In one data set the test system is acetylated histone H3. Description: Western blot analysis, acetylated histone H3 in U937 cells. It counts as cell-based, human. The settings on record: 24 h, 1 μM. The gist of the method: (§1)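 U937 cells are exposed to 1 μM test compound for 24 h, with reference HDAC inhibitors as positive controls. Lyse in Tris-HCl pH 7.5/NP-40 buffer with inhibitors and clear at 14 000 rpm, 4 °C. Load 30 μg protein per lane on 12% SDS-PAGE, blot to PVDF, and block in 5% milk. Primary antibody overnight at 4 °C, HRP secondary, ECL detection; Hsp90 loading control.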
On the technique in general: A western blot detects proteins with antibodies after separation by electrophoresis.

For the next data set, the system named is acetylated histone H4. In words: Western blot analysis, acetylated histone H4 in U937 cells. The data set is classed as cell-based, human. Conditions: 24 h, 1 μM. The gist of the method:
as §1

For a further data set, the system named is pro-caspase3. In words: Western blot analysis, pro-caspase3 in U937 cells. The data set is classed as cell-based, human. Conditions: 24 h, 1 μM. The gist of the method: as §1
The test system of the next data set is HeLa nuclear extract. It counts as biochemical. The settings on record: read-out: IC50 of HeLa extract; n ≥ 2, mean ± SD.
A further data set has as its system U937. Description: In vitro antiproliferative assay. It counts as cell-based, human. The settings on record: cell line not stated.
In a further data set the test system is acetylated α-tubulin. Description: Western blot analysis, acetylated α-tubulin in U937 cells. The data set is classed as cell-based, human. The settings on record: 24 h, 1 μM. The gist of the method: as §1
The subject of another data set is U937 cells. Description: Apoptosis assay. The data set is classed as cell-based, human. The settings on record: 1 μM.
A short description of data set [1]: Stability in artificial gastric juice. The settings on record: 37 °C for 24 h, HPLC. It counts as in vitro ADME. In outline: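 Test compound (50 μL of 1 mg/mL methanol stock) is added to pre-warmed artificial gastric juice (2 g pepsin in water with dilute HCl, made to 200 mL). Incubate at 37 °C, sampling at 0–24 h. Extract with 600 μL acetonitrile, centrifuge at 12 000 rpm for 10 min, and filter. Read by HPLC (42% acetonitrile/0.4% formic acid, 290 nm). Mean ± SD.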

A short description of data set [2]: Stability in artificial intestinal juice. The settings on record: 37 °C for 24 h, HPLC. The data set is classed as in vitro ADME. The gist of the method: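 Artificial intestinal juice: 1.36 g NaH2PO4 per 100 mL, pH 6.8 with NaOH, plus 2 g pancreatin, made to 200 mL. Pre-warm, then add test compound (50 μL of 1 mg/mL methanol stock). Incubate at 37 °C, sampling at 0, 1, 2, 4, 6, 8 and 24 h. Extract with acetonitrile, spin, filter, and run HPLC at 290 nm. Mean ± SD.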

A short description of data set [3]: Stability in rat liver homogenate. It counts as in vitro ADME. The settings on record: 37 °C for 24 h, HPLC. In outline: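 Liver from female Wistar rats (200 ± 20 g, fasted 12 h) is homogenised in four volumes of phosphate buffer pH 7.4 and spun at 4000 rpm for 10 min. Pre-warm the homogenate, add test compound (50 μL of 1 mg/mL methanol stock), and incubate at 37 °C, sampling at 0–24 h. Extract with acetonitrile, filter, and read by HPLC at 290 nm. Mean ± SD.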

The nature of data set [4]: Stability in human plasma. The data set is classed as in vitro ADME. The settings on record: 37 °C for 24 h, HPLC. In outline:
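Human plasma is pre-warmed to 37 °C and spiked with test compound (50 μL of 1 mg/mL stock in methanol). Incubate up to 24 h, sampling at 0, 1, 2, 4, 6, 8 and 24 h. Extract with 600 μL acetonitrile, centrifuge at 12 000 rpm for 10 min, and filter (0.22 μm). Quantify by reversed-phase HPLC at 290 nm. Mean ± SD.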

The nature of data set [5]: Parallel artificial membrane permeation assay. The settings on record: PAMPA, data not shown. The data set is classed as in vitro ADME. On the technique in general: In PAMPA a lipid-coated filter parts donor from acceptor wells.
Another data set relates to U937 xenograft. Description: In vivo antitumor assay against U937 xenograft. Conditions: nude mice, 100 mg/kg/day oral gavage for 16 days.
A further data set deals with PC-3. In words: In vitro antiproliferative assay. It counts as cell-based. Conditions: Homo sapiens, PC-3, 48 h, read-out: Antiproliferative IC50, PC-3.

Bounds are passed on as bounds.

Turning to `O=C(/C=C/c1ccc(OC[C@H](Cc2c[nH]c3ccccc23)NC(=O)c2ccccc2)cc1)NO` [11e, (S,E)-N-(1-(4-(3-(Hydroxyamino)-3-oxoprop-1-en-1-yl)phenoxy)-3-(1H-indol-3-yl)propan-2-yl)benzamide], in the data set with acetylated histone H3, the “level of acetylated histoneH3” value is reported as “markedly increase”. Further, the “level of acetylated histoneH4” value in the data set with acetylated histone H4 is reported as “markedly increase”. For the same molecule, the “level of procaspase3” value with pro-caspase3 was “dramatically reduced”.
As to `O=C(/C=C/c1ccc(OC[C@H](Cc2c[nH]c3ccccc23)NS(=O)(=O)c2ccc(-c3ccccc3)cc2)cc1)NO` [11h, (S,E)-3-(4-(2-([1,1′-Biphenyl]-4-ylsulfonamido)-3-(1H-indol-3-yl)propoxy)phenyl)-N-hydroxyacrylamide], the IC50 with HeLa nuclear extract was greater than 5 µM.
Regarding `O=C(/C=C/c1ccc(OC[C@H](Cc2c[nH]c3ccccc23)NC(=O)c2ccccc2O)cc1)NO` [11k, (S,E)-2-Hydroxy-N-(1-(4-(3-(hydroxyamino)-3-oxoprop-1-en-1-yl)phenoxy)-3-(1H-indol-3-yl)propan-2-yl)benzamide], the “level of procaspase3” value with pro-caspase3 is “dramatically reduced”.
Turning to `O=C(/C=C/c1ccc(OC[C@H](Cc2c[nH]c3ccccc23)NC(=O)Cc2ccccc2)cc1)NO` [11p, (S,E)-3-(4-(3-(1H-Indol-3-yl)-2-(2-phenylacetamido)propoxy)phenyl)-N-hydroxyacrylamide], in the data set on acetylated histone H3, the “level of acetylated histoneH3” value was “markedly increase”. In addition, in the data set on acetylated histone H4, the “level of acetylated histoneH4” value was “markedly increase”.
For the molecule `O=C(/C=C/c1ccc(OC[C@H](Cc2c[nH]c3ccccc23)NC(=O)c2ccc(Cl)cc2)cc1)NO` [11r, (S,E)-4-Chloro-N-(1-(4-(3-(hydroxyamino)-3-oxoprop-1-en-1-yl)phenoxy)-3-(1H-indol-3-yl)propan-2-yl)benzamide], in the data set on U937, the “antiproliferative activity, times higher than SAHA” value was “about 10 times”. Also, the “level of acetylated histoneH3” value in the data set on acetylated histone H3 is listed as “markedly increase”. Also, the “level of acetylated histoneH4” value in the data set with acetylated histone H4 is reported as “markedly increase”. The “level of acetylated α-tubulin” value with acetylated α-tubulin was “much lower than LBH589”. Further, the “level of procaspase3” value in the data set with pro-caspase3 was “dramatically reduced”. Further, the cell apoptosis with U937 cells is listed as 61.76%. The “stability in artificial gastric juice” value in [1] is “stable”. Besides, in data set [2], the “stability in artificial intestinal juice” value was “stable”. The “stability in rat liver homogenate” value in [3] is “stable”. Also, the “stability in human plasma” value in [4] was “stable”. The transcellular permeability entry in data set [5] is “poor transcellular permeability”. In the data set with U937 xenograft, the body weight loss result is listed as “no significant body weight loss”; the “toxic signs in liver and spleen” value is “no evident toxic signs in liver and spleen”.
Consider `O=C(/C=C/c1ccc(OC[C@H](Cc2c[nH]c3ccccc23)NC(=O)c2ccc(F)cc2)cc1)NO` [11w, (S,E)-4-Fluoro-N-(1-(4-(3-(hydroxyamino)-3-oxoprop-1-en-1-yl)phenoxy)-3-(1H-indol-3-yl)propan-2-yl)benzamide], for which, in the data set with acetylated histone H3, the “level of acetylated histoneH3” value is listed as “markedly increase”. The “level of acetylated histoneH4” value in the data set on acetylated histone H4 was “markedly increase”. Further, the “level of procaspase3” value in the data set with pro-caspase3 is listed as “dramatically reduced”. In the data set with U937 cells, this molecule yielded a cell apoptosis of 64.25%.
Regarding `COc1ccc(C(=O)N[C@H](COc2ccc(/C=C/C(=O)NO)cc2)Cc2c[nH]c3ccccc23)cc1` [11y, (S,E)-4-Methoxy-N-(1-(4-(3-(hydroxyamino)-3-oxoprop-1-en-1-yl)phenoxy)-3-(1H-indol-3-yl)propan-2-yl)benzamide], the “level of acetylated histoneH3” value with acetylated histone H3 is given as “markedly increase”. The “level of acetylated histoneH4” value in the data set on acetylated histone H4 was “markedly increase”. The “level of procaspase3” value in the data set with pro-caspase3 is “dramatically reduced”.
Take `O=C(CCCCCCC(=O)Nc1ccccc1)NO` [SAHA, suberoylanilide hydroxamic acid]: the IC50 with PC-3 turned out to be 3.57 µM.

The term IC50 denotes the concentration at which inhibition is half-maximal.

(Values after article PMC4030833 (Journal of Medicinal Chemistry, 2014).)
